The assay deals with primary mouse neuronal cultures. Nature of the assay: Synaptic recordings. It is filed as cell-based. The conditions noted are these: compared with the control. A digest of the protocol: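 Primary neurons from E18 mouse embryos plated at 10 K per well on coverslips. At DIV 11–13, sister coverslips from the same pups were treated 24 or 72 h before recording with DMSO (n = 4), γ-secretase inhibitor DAPT (n = 5) or test compound (n = 4), and all recorded the same day. Spontaneous miniature events analysed for frequency, interevent interval, amplitude and decay. Access resistance 2–14 MΩ.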

Regarding `C[C@H](NC(=O)Cc1cc(F)cc(F)c1)C(=O)N[C@H](C(=O)OC(C)(C)C)c1ccccc1` [difluorphenacetyl-alanyl phenylglycine t-butyl ester], the “Single quantum (amplitudes below 20 pA) and multiquantal (~35–45 pA) releases” value is “significantly more”.
